System: HEK-293T
Experiment: Multiplex assay against HEK293T
Type: toxicity, cell-based
Conditions: human
Summary of the method: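 With compound added, live cells were imaged on a CQ1 microscope at 37°C and 5% CO2; staining with Hoechst33342, BioTracker Green Microtubule Cytoskeleton Dye, MitoTracker Red and Annexin V Alexa Fluor 680 had been done at seeding. The CellPathfinder machine-learning gating scheme split cells into Hoechst high-intensity objects or normal cells, normal cells into healthy, pyknosed or fragmented nuclei, and pyknosed cells into mitotic or apoptotic. The tubulin, mitochondrial-mass and membrane-permeability phenotypes are per cents of healthy-nucleus cells.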

[1] = 12 h, 1 µM, compound concentration 1 uM, replicate 1
[2] = 12 h, 1 µM, compound concentration 1 uM, replicate 2
[3] = 12 h, 10 µM, compound concentration 10 uM, replicate 1
[4] = 12 h, 10 µM, compound concentration 10 uM, replicate 2
[5] = 24 h, 1 µM, compound concentration 1 uM, replicate 1
[6] = 24 h, 1 µM, compound concentration 1 uM, replicate 2
[7] = 24 h, 10 µM, compound concentration 10 uM, replicate 1
[8] = 24 h, 10 µM, compound concentration 10 uM, replicate 2
[9] = 48 h, 1 µM, compound concentration 1 uM, replicate 1
[10] = 48 h, 1 µM, compound concentration 1 uM, replicate 2
[11] = 48 h, 10 µM, compound concentration 10 uM, replicate 1
[12] = 48 h, 10 µM, compound concentration 10 uM, replicate 2

SMILES: Cc1cc(O)c(-c2ccc([C@@H](C)CN(C)C)cc2)c2c1[nH]c(=O)c1sccc12
- Population Apoptotic (%) [1]: 63%
- Population Fragmented Nuclei (%) [1]: 14%
- Population Healthy Nuclei (%) [1]: 49%
- Population Hoechst High Intensity Objects (%) [1]: 27%
- Population Membrane Permeable-Phenotype (%) [1]: 0%
- Population Mitochondria Different-Phenotype (%) [1]: 90%
- Population Mitotic Cells (%) [1]: 36%
- Population Normal (%) [1]: 72%
- Population Pyknosed Nuclei (%) [1]: 36%
- Population Tubulin-Different-Phenotype (%) [1]: 78%
- Total Cell Count [1]: 209
- Population Apoptotic (%) [2]: 59%
- Population Fragmented Nuclei (%) [2]: 8%
- Population Healthy Nuclei (%) [2]: 66%
- Population Hoechst High Intensity Objects (%) [2]: 28%
- Population Membrane Permeable-Phenotype (%) [2]: 1%
- Population Mitochondria Different-Phenotype (%) [2]: 91%
- Population Mitotic Cells (%) [2]: 40%
- Population Normal (%) [2]: 71%
- Population Pyknosed Nuclei (%) [2]: 25%
- Population Tubulin-Different-Phenotype (%) [2]: 74%
- Total Cell Count [2]: 207
- Population Apoptotic (%) [3]: 53%
- Population Fragmented Nuclei (%) [3]: 6%
- Population Healthy Nuclei (%) [3]: 44%
- Population Hoechst High Intensity Objects (%) [3]: 41%
- Population Membrane Permeable-Phenotype (%) [3]: 0%
- Population Mitochondria Different-Phenotype (%) [3]: 100%
- Population Mitotic Cells (%) [3]: 46%
- Population Normal (%) [3]: 58%
- Population Pyknosed Nuclei (%) [3]: 48%
- Population Tubulin-Different-Phenotype (%) [3]: 60%
- Total Cell Count [3]: 268
- Population Apoptotic (%) [4]: 70%
- Population Fragmented Nuclei (%) [4]: 7%
- Population Healthy Nuclei (%) [4]: 60%
- Population Hoechst High Intensity Objects (%) [4]: 28%
- Population Mitochondria Different-Phenotype (%) [4]: 94%
- Population Mitotic Cells (%) [4]: 29%
- Population Normal (%) [4]: 71%
- Population Pyknosed Nuclei (%) [4]: 31%
- Population Tubulin-Different-Phenotype (%) [4]: 72%
- Total Cell Count [4]: 195
- Population Apoptotic (%) [5]: 65%
- Population Fragmented Nuclei (%) [5]: 9%
- Population Healthy Nuclei (%) [5]: 60%
- Population Hoechst High Intensity Objects (%) [5]: 21%
- Population Membrane Permeable-Phenotype (%) [5]: 0%
- Population Mitochondria Different-Phenotype (%) [5]: 89%
- Population Mitotic Cells (%) [5]: 34%
- Population Normal (%) [5]: 78%
- Population Pyknosed Nuclei (%) [5]: 30%
- Population Tubulin-Different-Phenotype (%) [5]: 67%
- Total Cell Count [5]: 230
- Population Apoptotic (%) [6]: 68%
- Population Healthy Nuclei (%) [6]: 70%
- Population Mitochondria Different-Phenotype (%) [6]: 93%
- Population Mitotic Cells (%) [6]: 31%
- Population Pyknosed Nuclei (%) [6]: 19%
- Population Tubulin-Different-Phenotype (%) [6]: 74%
- Total Cell Count [6]: 205
- Population Apoptotic (%) [7]: 73%
- Population Fragmented Nuclei (%) [7]: 8%
- Population Healthy Nuclei (%) [7]: 67%
- Population Hoechst High Intensity Objects (%) [7]: 36%
- Population Membrane Permeable-Phenotype (%) [7]: 1%
- Population Mitochondria Different-Phenotype (%) [7]: 92%
- Population Mitotic Cells (%) [7]: 26%
- Population Normal (%) [7]: 63%
- Population Pyknosed Nuclei (%) [7]: 24%
- Population Tubulin-Different-Phenotype (%) [7]: 70%
- Total Cell Count [7]: 290
- Population Apoptotic (%) [8]: 85%
- Population Fragmented Nuclei (%) [8]: 7%
- Population Healthy Nuclei (%) [8]: 69%
- Population Hoechst High Intensity Objects (%) [8]: 25%
- Population Membrane Permeable-Phenotype (%) [8]: 0%
- Population Mitochondria Different-Phenotype (%) [8]: 93%
- Population Mitotic Cells (%) [8]: 14%
- Population Normal (%) [8]: 74%
- Population Pyknosed Nuclei (%) [8]: 23%
- Population Tubulin-Different-Phenotype (%) [8]: 80%
- Total Cell Count [8]: 203
- Population Apoptotic (%) [9]: 86%
- Population Fragmented Nuclei (%) [9]: 13%
- Population Healthy Nuclei (%) [9]: 65%
- Population Hoechst High Intensity Objects (%) [9]: 24%
- Population Membrane Permeable-Phenotype (%) [9]: 0%
- Population Mitochondria Different-Phenotype (%) [9]: 90%
- Population Mitotic Cells (%) [9]: 13%
- Population Normal (%) [9]: 75%
- Population Pyknosed Nuclei (%) [9]: 20%
- Population Tubulin-Different-Phenotype (%) [9]: 76%
- Total Cell Count [9]: 249
- Population Apoptotic (%) [10]: 69%
- Population Fragmented Nuclei (%) [10]: 16%
- Population Healthy Nuclei (%) [10]: 67%
- Population Hoechst High Intensity Objects (%) [10]: 25%
- Population Mitochondria Different-Phenotype (%) [10]: 96%
- Population Mitotic Cells (%) [10]: 30%
- Population Normal (%) [10]: 74%
- Population Pyknosed Nuclei (%) [10]: 16%
- Population Tubulin-Different-Phenotype (%) [10]: 70%
- Total Cell Count [10]: 212
- Population Apoptotic (%) [11]: 86%
- Population Fragmented Nuclei (%) [11]: 15%
- Population Healthy Nuclei (%) [11]: 64%
- Population Hoechst High Intensity Objects (%) [11]: 40%
- Population Membrane Permeable-Phenotype (%) [11]: 1%
- Population Mitochondria Different-Phenotype (%) [11]: 92%
- Population Mitotic Cells (%) [11]: 13%
- Population Normal (%) [11]: 59%
- Population Pyknosed Nuclei (%) [11]: 20%
- Population Tubulin-Different-Phenotype (%) [11]: 54%
- Total Cell Count [11]: 298
- Population Apoptotic (%) [12]: 87%
- Population Fragmented Nuclei (%) [12]: 13%
- Population Healthy Nuclei (%) [12]: 58%
- Population Hoechst High Intensity Objects (%) [12]: 34%
- Population Membrane Permeable-Phenotype (%) [12]: 0%
- Population Mitochondria Different-Phenotype (%) [12]: 100%
- Population Mitotic Cells (%) [12]: 12%
- Population Normal (%) [12]: 65%
- Population Pyknosed Nuclei (%) [12]: 28%
- Population Tubulin-Different-Phenotype (%) [12]: 73%
- Total Cell Count [12]: 223
